Key:
Candida albicans = test: Antifungal activity against Candida albicans SKF 2270 assessed as growth inhibition by agar dilution method; type: functional
Cryptococcus neoformans = test: Antifungal activity against Cryptococcus neoformans 103 assessed as growth inhibition by agar dilution method; type: functional
[1] = tested on: Trichophyton mentagrophytes; test: Antifungal activity against Trichophyton mentagrophytes A-280 USPHS assessed as growth inhibition by agar dilution method; type: functional
Trichophyton rubrum = test: Antifungal activity against Trichophyton rubrum 252 CSTM assessed as growth inhibition by agar dilution method; type: functional
Microsporum canis = test: Antifungal activity against Microsporum canis VM-200 USPHS assessed as growth inhibition by agar dilution method; type: functional
Nannizzia gypsea = test: Antifungal activity against Microsporum gypseum 153 CSTM assessed as growth inhibition by agar dilution method; type: functional
Histoplasma capsulatum = test: Antifungal activity against Histoplasma capsulatum RNSH Hi-70 1/2 assessed as growth inhibition by agar dilution method; type: functional
Staphylococcus aureus = test: Antibacterial activity against Staphylococcus aureus ATCC 6538 assessed as growth inhibition after 24 hrs by dilution tube method; type: functional; conditions: ATCC 6538, 24 h
In short: (§1)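 Broth tube dilution in Tryptone Soya Broth, duplicate tubes at each concentration. MIC (μg/ml) was the highest dilution preventing visible growth. Nitrofurantoin run under the same conditions.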

Enterococcus faecalis = test: Antibacterial activity against Streptococcus faecalis ATCC 10541 assessed as growth inhibition after 24 hrs by dilution tube method; type: functional; conditions: ATCC 10541, 24 h; in short: as §1
Pseudomonas aeruginosa = test: Antibacterial activity against Pseudomonas aeruginosa ATCC 10145 assessed as growth inhibition after 24 hrs by dilution tube method; type: functional; conditions: ATCC 10145, 24 h; in short: as §1
Klebsiella pneumoniae = test: Antibacterial activity against Klebsiella pneumoniae ATCC 10031 assessed as growth inhibition after 24 hrs by dilution tube method; type: functional; conditions: ATCC 10031, 24 h; in short: as §1
Salmonella typhi = test: Antibacterial activity against Salmonella typhi 115 assessed as growth inhibition after 24 hrs by dilution tube method; type: functional, Salmonella enterica subsp. enterica serovar Typhi; conditions: Salmonella enterica, 115, 24 h
In short: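 Dilution tube method in Tryptone Soya Broth; MIC (μg/ml) taken as highest dilution preventing visible growth; duplicates at every concentration; nitrofurantoin reference run under same conditions.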

[2] = tested on: Agrobacterium tumefaciens; test: Antibacterial activity against Agrobacterium tumefaciens NRRL B-36 assessed as growth inhibition after 24 hrs by dilution tube method; type: functional; conditions: NRRL B-36, 24 h; in short: as §1
Escherichia coli = test: Antibacterial activity against Escherichia coli 114 assessed as growth inhibition after 24 hrs by dilution tube method; type: functional; conditions: Escherichia coli, 114, 24 h; in short: as §1
[3] = tested on: Mycobacterium tuberculosis; test: Antibacterial activity against Mycobacterium tuberculosis H37Rv assessed as growth inhibition by serial dilution method; type: functional
In short: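 M. tuberculosis H37Rv maintained on Lowenstein–Jensen medium; tested in Youman's medium by serial dilution.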

Row | Structure (SMILES) | MIC (Candida albicans) [µg/mL] | MIC (Cryptococcus neoformans) [µg/mL] | MIC [1] [µg/mL] | MIC (Trichophyton rubrum) [µg/mL] | MIC (Microsporum canis) [µg/mL] | MIC (Nannizzia gypsea) [µg/mL] | MIC (Histoplasma capsulatum) [µg/mL] | MIC (Staphylococcus aureus) [µg/mL] | MIC (Enterococcus faecalis) [µg/mL] | MIC (Pseudomonas aeruginosa) [µg/mL] | MIC (Klebsiella pneumoniae) [µg/mL] | MIC (Salmonella typhi) [µg/mL] | MIC [2] [µg/mL] | MIC (Escherichia coli) [µg/mL] | MIC [3] [µg/mL]
1 | Cc1cc(OCCCC[N+](C)(C)Cc2ccco2)c(C(C)C)cc1Cl.[Br-] | 100 | 25 | > 200 | > 200 | > 200 | > 200 | > 200 | 25 | 25 | 7.5 | 10 | > 200 | 25 | > 200 | 10
2 | C[N+](C)(CCCCCOc1c(Br)cc(Br)cc1Br)Cc1ccco1.[Br-] | 100 | 25 | 100 | > 200 | 100 | 100 | 50 | 25 | 50 | 25 | 25 | > 200 | 100 | > 200 | 25
3 | C[N+](C)(CCCCCCCOc1c(Br)cc(Br)cc1Br)Cc1ccc(Br)o1.[Br-] | > 200 | 5 | > 200 | > 200 | > 200 | > 200 | > 200 | 3 | 4 | 2 | 2 | > 200 | 7.5 | > 200 | 25
4 | C[N+](C)(CCCOc1c(Br)cc(Br)cc1Br)Cc1ccc(Br)o1.[Br-] | > 200 | 50 | > 200 | > 200 | > 200 | > 200 | > 200 | 10 | 25 | 4 | 7.5 | 100 | 50 | > 200 | 10
5 | C[N+](C)(CCCCCCCCCCCCCCOc1c(Br)cc(Br)cc1Br)Cc1ccc(Br)o1.Cc1ccc(S(=O)(=O)[O-])cc1 | > 200 | 200 | > 200 | > 200 | 200 | > 200 | > 200 | 100 | 100 | 50 | 100 | 200 | 200 | > 200 | 200
6 | C[N+](C)(CCCCCCCCCCCCOc1c(Br)cc(Br)cc1Br)Cc1ccc(Br)o1.[Br-] | > 200 | 200 | > 200 | > 200 | 200 | > 200 | > 200 | 200 | 200 | 50 | 200 | > 200 | > 200 | > 200 | 100
7 | Cc1cc(OCCCCCCC[N+](C)(C)Cc2ccc(Br)o2)c(C(C)C)cc1Cl.[Br-] | 50 | 25 | > 200 | > 200 | > 200 | > 200 | > 200 | 10 | 7.5 | 3 | 7.5 | > 200 | 7.5 | > 200 | 7.5
8 | Cc1cc(OCC[N+](C)(C)Cc2ccc([N+](=O)[O-])o2)c(C(C)C)cc1Cl.Cc1ccc(S(=O)(=O)[O-])cc1 | > 200 | 100 | > 200 | > 200 | > 200 | > 200 | > 200 | 100 | 200 | 25 | 25 | > 200 | 100 | > 200 | 50
9 | Cc1ccc(C[N+](C)(C)CCCCCCOc2c(Br)cc(Br)cc2Br)o1.[Br-] | > 200 | 10 | > 200 | > 200 | > 200 | > 200 | 75 | 5 | 7.5 | 2.5 | 5 | 75 | 25 | > 200 | 10
10 | Cc1cc(OCC[N+](C)(C)Cc2ccc(Br)o2)c(C(C)C)cc1Cl.[Br-] | > 200 | 50 | 100 | > 200 | 100 | > 200 | 50 | 9 | 25 | 5 | 25 | 100 | 25 | > 200 | 10
11 | Cc1cc(OCCC[N+](C)(C)Cc2ccc(Br)o2)c(C(C)C)cc1Cl.[Br-] | > 200 | 50 | > 200 | 100 | 100 | > 200 | 100 | 10 | 10 | 4 | 7.5 | 100 | 25 | > 200 | 10
12 | C[N+](C)(CCCCCCCCCCOc1c(Br)cc(Br)cc1Br)Cc1ccc(Br)o1.[Br-] | > 200 | 4 | > 200 | > 200 | > 200 | > 200 | > 200 | 10 | 4 | 2 | 3 | > 200 | 7.5 | > 200 | 50
13 | Cc1cc(OCCCCCC[N+](C)(C)Cc2ccc(Br)o2)c(C(C)C)cc1Cl.Cc1ccc(S(=O)(=O)[O-])cc1 | > 200 | 100 | 200 | 200 | 100 | 200 | > 200 | 50 | 50 | 10 | 25 | > 200 | 100 | > 200 | 10
